A short description of assay [1]: Cytotoxicity against human HCT116 cells assessed as growth inhibition at 50 uM after 48 hrs by SRB assay. It is filed as functional. To be noted: HCT-116, 48 h, read-out: GI. An outline of the steps:
(§1)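 Single-concentration screen at 50 µM. Cells grew 24 h at 37 °C, then had 48 h exposure in complete medium.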

The nature of assay [2]: Cytotoxicity against human COLO205 cells assessed as growth inhibition at 50 uM after 48 hrs by SRB assay. To be noted: COLO 205, 48 h, read-out: GI. It is filed as functional. A digest of the protocol: as §1
For orientation: In SRB staining, fixed cells bind dye roughly in proportion to their protein.

Assay [3] is described as follows: Cytotoxicity against human THP1 cells assessed as growth inhibition at 50 uM after 48 hrs by SRB assay. It counts as functional. To be noted: THP-1, 48 h, read-out: GI. A digest of the protocol: as §1
Assay [4] can be described thus: Cytotoxicity against human PC3 cells assessed as growth inhibition at 50 uM after 48 hrs by SRB assay. The following applies: PC-3, 48 h, read-out: GI. It counts as functional. A digest of the protocol:
as §1

Assay [5] is described as follows: Cytotoxicity against human COLO205 cells after 48 hrs by SRB assay. To be noted: COLO 205, 48 h. It is filed as functional, cell-based. An outline of the steps:
(§2)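 SRB assay in 96-well plates. Cells were seeded and grown 24 h at 37 °C in a CO2 incubator, then given test material in complete medium for a further 48 h. Cells were fixed with cold 50% TCA for 1 h at 4 °C, stained 30 min with 0.4% SRB in 1% acetic acid, and washed with […]. IC50 was taken from multi-concentration testing, run only for hybrids giving >70% inhibition at 50 µM in at least one line.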

Assay [6] in a line: Cytotoxicity against human THP1 cells after 48 hrs by SRB assay. It counts as functional, cell-based. The following applies: THP-1, 48 h. An outline of the steps: as §2
Assay [7] is described as follows: Cytotoxicity against human HCT116 cells after 48 hrs by SRB assay. It is filed as functional, cell-based. The following applies: HCT-116, 48 h. An outline of the steps:
as §2

For a further assay, the target named is Tubulin. Briefly: Inhibition of tubulin (unknown origin) polymerization measured after 1 hr by ELISA plate reader analysis. It is filed as protein-complex assay, Homo sapiens. An outline of the steps: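 Kit-based turbidity assay using tubulin (10 mg in general tubulin buffer with GTP). Compounds were diluted from DMSO stocks, preincubated 2 min at 37 °C in general tubulin buffer, then tubulin diluted in polymerization buffer (general and glycerol tubulin buffers plus GTP) was added. Absorbance at 340 nm was read after 1 h at 37 °C.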

In general, IC50 refers to the concentration needed to halve the response being measured. Higher therefore signals lower potency. For `COc1cc(/C=C/C(=O)/C=C/c2cccc3ccccc23)ccc1OCc1cn(CCOc2cc(=O)oc3ccccc23)nn1`, the inhibition of growth at 50 µM in assay [1] came out at 83%; in assay [2], 85%; in assay [3], 89%; in assay [4], 20%. Besides, the IC50 in assay [5] turned out to be 9.95 µM; in assay [6], 4.48 µM; in assay [7], 6.54 µM; at Tubulin, 7650 nM.
With `COc1cc(/C=C/C(=O)/C=C/c2cccs2)ccc1OCc1cn(CCOc2cc(=O)oc3ccccc23)nn1`, the inhibition of growth at 50 µM in assay [1] was 71%; in assay [2], 66%; in assay [3] it was 76%; in assay [4], 12%. Besides, the half-inhibitory concentration (IC50) in assay [5] is 11.4 µM; in assay [6], 7.14 µM; in assay [7], 9.29 µM.
Regarding `COc1ccccc1/C=C/C(=O)/C=C/c1ccc(OCc2cn(CCOc3cc(=O)oc4ccccc34)nn2)c(OC)c1`, the inhibition of growth at 50 µM is 70% in assay [1], 67% in assay [2], 75% in assay [3] and 11% in assay [4]. The IC50 in assay [5] was found to be 11.5 µM; in assay [6], 7.33 µM; in assay [7], 9.49 µM.
As to `COc1cc(/C=C/C(=O)/C=C/c2cc(OC)c(OC)c(OC)c2)ccc1OCc1cn(CCOc2cc(=O)oc3ccccc23)nn1`, the inhibition of growth at 50 µM in assay [1] was determined as 89%; in assay [2], 86%; in assay [3], 99%; in assay [4] it was 22%. The IC50 in assay [5] was found to be 4.68 µM; in assay [6], 0.82 µM; in assay [7], 2.21 µM; against Tubulin, 1550 nM.
As for `COc1ccc(/C=C/C(=O)/C=C/c2ccc(OCc3cn(CCCOc4cc(=O)oc5ccccc45)nn3)c(OC)c2)cc1OC`, the inhibition of growth at 50 µM in assay [1] came to 67%; in assay [2] it was 65%; in assay [3], 73%; in assay [4] it was 9%. Also, the results for the IC50 in assay [5], in assay [6] and in assay [7] were 13 µM, 8.51 µM and 11 µM, respectively.
As for `COc1cc(/C=C/C(=O)/C=C/c2cccc3ccccc23)ccc1OCc1cn(CCCOc2cc(=O)oc3ccccc23)nn1`, the inhibition of growth at 50 µM in assay [1] is 66%; in assay [2], 64%; in assay [3], 71%; in assay [4], 8%. Moreover, the IC50 in assay [5] is 12.7 µM; in assay [6], 8.41 µM; in assay [7] it was 10.4 µM.
As to `COc1ccc(/C=C/C(=O)/C=C/c2ccc(OCc3cn(CCOc4cc(=O)oc5ccccc45)nn3)c(OC)c2)cc1OC`, the inhibition of growth at 50 µM in assay [1] came out at 82%; in assay [2], 80%; in assay [3] it was 90%; in assay [4], 19%. For the same compound, the IC50 turned out to be 6.78 µM in assay [5], 2.34 µM in assay [6], 4.71 µM in assay [7] and 2880 nM against Tubulin.

For the origin of these results see ChEMBL document CHEMBL3797104, “Triazole tethered C5-curcuminoid-coumarin based molecular hybrids as novel antitubulin agents: Design, synthesis, biological investigation and docking studies” (Eur J Med Chem, 2016).
